Each structure is given as a SMILES string. Where only a bound is given, the exact number is not on record here.

The target in the first test is T1, B2 bradykinin receptor (Homo sapiens, UniProt P30411).
T1 sequence (P30411 whole entry): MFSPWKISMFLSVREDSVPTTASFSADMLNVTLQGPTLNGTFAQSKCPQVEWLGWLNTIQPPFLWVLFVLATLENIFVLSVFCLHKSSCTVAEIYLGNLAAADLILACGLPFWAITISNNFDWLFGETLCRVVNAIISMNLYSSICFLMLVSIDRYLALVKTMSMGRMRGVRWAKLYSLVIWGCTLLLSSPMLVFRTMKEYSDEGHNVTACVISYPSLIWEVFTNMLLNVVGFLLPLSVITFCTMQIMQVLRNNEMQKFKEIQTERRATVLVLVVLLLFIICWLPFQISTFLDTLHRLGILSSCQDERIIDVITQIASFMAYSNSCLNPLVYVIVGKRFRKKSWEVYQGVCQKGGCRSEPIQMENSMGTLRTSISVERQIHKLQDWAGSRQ
As to the kind of experiment: Displacement of [3H]BK from human B2 receptor transfected in CHO cells.
Settings: not given
In kind it is cell-based. In short, it runs like this:
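Membranes from stably transfected CHO cells (100-150 µg/mL) incubated 60 min at room temperature with [³H]BK at 0.1-0.2 nM in TES buffer pH 7.4 with 1,10-phenanthroline, bacitracin and BSA, 1% DMSO final. Competitor 1 pM-10 µM; nonspecific binding with 1 µM BK. Filtration, scintillation counting; IC50 converted to pKi by Cheng-Prusoff.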
For orientation: In a radioligand displacement assay an active substance lowers the binding of a labelled ligand.
For `Cc1ccc2cccc(OCc3c(Cl)ccc(S(=O)(=O)NC(C)(C)C(=O)NCCCNCc4ccc(S(C)(=O)=O)cc4)c3Cl)c2n1`, the Ki (commonly the equilibrium dissociation constant of an inhibitor or competing ligand from its target) was 79.4 nM. Same read-out and setting: then `Cc1cc(C)c2cccc(OCc3c(Cl)ccc(S(=O)(=O)NC(C)(C)C(=O)N4CCN(C(=O)C[C@@H](N)CCCN(C)C)CC4)c3Cl)c2n1`, with 0.631 nM; and `Cc1ccc2cccc(OCc3c(Cl)ccc(S(=O)(=O)NC(C)(C)C(=O)N4CCN(C(=O)C[C@@H](N)CCCCN=C(N)N)CC4)c3Cl)c2n1`, with 1.26 nM. Same read-out and setting: the same measure for `Cc1ccc2cccc(OCc3c(Cl)ccc(S(=O)(=O)NC(C)(C)C(=O)N4CCN(C(=O)[C@@H](N)CCCCN(C)C)CC4)c3Cl)c2n1`: 2 nM. The same measure, in the same setting: then `Cc1ccc2cccc(OCc3c(Cl)ccc(S(=O)(=O)NC(C)(C)C(=O)NCCN)c3Cl)c2n1`, with 100 nM. Regarding `Cc1ccc2cccc(OCc3c(Cl)ccc(S(=O)(=O)NC(C)(C)C(=O)NCCCN(C)C)c3Cl)c2n1`, affinity was put at a Ki of 200 nM. Against the preceding molecule, the Ki is about 2-fold higher.

Consider `Cc1cc(C)c2cccc(OCc3c(Cl)ccc(S(=O)(=O)N4CCC[C@@H]4C(=O)NCCCNC(=O)c4ccc(C(=N)N)cc4)c3Cl)c2n1`, for which the affinity, expressed as Ki, was 0.794 nM. On to `Cc1cc(C)c2cccc(OCc3c(Cl)ccc(S(=O)(=O)NC(C)(C)C(=O)NCCCN)c3Cl)c2n1`, for which the Ki was 25.1 nM. In the case of `Cc1ccc2cccc(OCc3c(Cl)ccc(S(=O)(=O)NC(C)(C)C(=O)NCCCNCc4ccc(N(C)C)cc4)c3Cl)c2n1`, the affinity, expressed as Ki, was 158 nM. The same measure, in the same setting: then `Cc1ccc2cccc(OCc3c(Cl)ccc(S(=O)(=O)NC(C)(C)C(=O)NCCCN4CCOCC4)c3Cl)c2n1`, with 631 nM. On the same count and under the same terms, then `Cc1ccc2cccc(OCc3c(Cl)ccc(S(=O)(=O)NC(C)(C)C(=O)NCCCNCc4ccoc4)c3Cl)c2n1`, with 316 nM; and `COCCNC(=O)C(C)(C)NS(=O)(=O)c1ccc(Cl)c(COc2cccc3ccc(C)nc23)c1Cl`, with 7940 nM. Same read-out and setting: then `Cc1ccc2cccc(OCc3c(Cl)ccc(S(=O)(=O)NC(C)(C)C(=O)NCCCN4CCN(C)CC4)c3Cl)c2n1`, with 251 nM; and `Cc1ccc2cccc(OCc3c(Cl)ccc(S(=O)(=O)NC(C)(C)C(=O)N4CCCNCCC4)c3Cl)c2n1`, with 100 nM.

On to `COCCCNC(=O)C(C)(C)NS(=O)(=O)c1ccc(Cl)c(COc2cccc3ccc(C)nc23)c1Cl`, for which the Ki was 398 nM. Same read-out and setting: the same measure for `Cc1ccc2cccc(OCc3c(Cl)ccc(S(=O)(=O)NC(C)(C)C(=O)NCCCN=C(N)N)c3Cl)c2n1`: 39.8 nM; for `Cc1ccc2cccc(OCc3c(Cl)ccc(S(=O)(=O)NC(C)(C)C(=O)NC4CCNCC4)c3Cl)c2n1`: 79.4 nM.

In turn, `Cc1ccc2cccc(OCc3c(Cl)ccc(S(=O)(=O)NC(C)(C)C(=O)NCCN=C(N)N)c3Cl)c2n1` had a Ki of 20 nM.

`Cc1ccc2cccc(OCc3c(Cl)ccc(S(=O)(=O)NC(C)(C)C(=O)Nc4ccccc4)c3Cl)c2n1` showed a Ki of 7940 nM. On the same count and under the same terms, then `Cc1ccc2cccc(OCc3c(Cl)ccc(S(=O)(=O)NC(C)(C)C(=O)NCCCNC(=O)c4ccc(C(=N)N)cc4)c3Cl)c2n1`, with 20 nM; and `COc1ccc(CNCCCNC(=O)C(C)(C)NS(=O)(=O)c2ccc(Cl)c(COc3cccc4ccc(C)nc34)c2Cl)cc1`, with 200 nM; and `Cc1ccc2cccc(OCc3c(Cl)ccc(S(=O)(=O)NC(C)(C)C(=O)NCCCNCc4ccc(F)cc4)c3Cl)c2n1`, with 398 nM.

In turn, `Cc1ccc2cccc(OCc3c(Cl)ccc(S(=O)(=O)NC(C)(C)C(=O)NCCCc4ccccc4)c3Cl)c2n1` had a Ki above 10000 nM. As for `Cc1ccc2cccc(OCc3c(Cl)ccc(S(=O)(=O)NC(C)(C)C(=O)NCCCNCc4ccc(C(N)=O)cc4)c3Cl)c2n1`, affinity was put at a Ki of 126 nM. As for `Cc1cc(C)c2cccc(OCc3c(Cl)ccc(S(=O)(=O)NC(C)(C)C(=O)N4CCN(C(=O)C[C@@H](N)CCCCN(C)C)CC4)c3Cl)c2n1`, the Ki was 0.501 nM.

Molecule `Cc1ccc2cccc(OCc3c(Cl)ccc(S(=O)(=O)NC(C)(C)C(=O)NCCc4ccccc4)c3Cl)c2n1` gave a Ki above 10000 nM. The same measure, in the same setting: the same measure for `Cc1ccc(CNCCCNC(=O)C(C)(C)NS(=O)(=O)c2ccc(Cl)c(COc3cccc4ccc(C)nc34)c2Cl)cc1`: 200 nM; for `CC(=O)N[C@@H](CCCCN(C)C)C(=O)N1CCN(C(=O)C(C)(C)NS(=O)(=O)c2ccc(Cl)c(COc3cccc4ccc(C)nc34)c2Cl)CC1`: 10 nM; for `Cc1ccc2cccc(OCc3c(Cl)ccc(S(=O)(=O)NC(C)(C)C(=O)N=C(N)N)c3Cl)c2n1`: 63.1 nM. In turn, `Cc1ccc2cccc(OCc3c(Cl)ccc(S(=O)(=O)NC(C)(C)C(=O)NCCN4CCCCC4)c3Cl)c2n1` gave a Ki of 316 nM. Still for that read-out and setting: then `Cc1ccc2cccc(OCc3c(Cl)ccc(S(=O)(=O)NC(C)(C)C(=O)N4CCN(C(=O)[C@@H](N)CCCN(C)C)CC4)c3Cl)c2n1`, with 0.398 nM; and `Cc1ccc2cccc(OCc3c(Cl)ccc(S(=O)(=O)NC(C)(C)C(=O)N4CCCNCC4)c3Cl)c2n1`, with 25.1 nM. For `Cc1ccc2cccc(OCc3c(Cl)ccc(S(=O)(=O)NC(C)(C)C(=O)NCc4ccccc4)c3Cl)c2n1`, the Ki was above 10000 nM. Same read-out and setting: then `Cc1ccc2cccc(OCc3c(Cl)ccc(S(=O)(=O)NC(C)(C)C(=O)N4CCN(C(=O)C[C@@H](N)CCCCN(C)C)CC4)c3Cl)c2n1`, with 0.631 nM; and `Cc1ccc2cccc(OCc3c(Cl)ccc(S(=O)(=O)NC(C)(C)C(=O)NCCCNCc4ccccn4)c3Cl)c2n1`, with 39.8 nM.

`Cc1ccc2cccc(OCc3c(Cl)ccc(S(=O)(=O)NC(C)(C)C(=O)NCCCCN)c3Cl)c2n1`: the Ki is 200 nM.

`Cc1ccc2cccc(OCc3c(Cl)ccc(S(=O)(=O)NC(C)(C)C(=O)NCCCNCc4ccc(Cl)cc4)c3Cl)c2n1` showed a Ki of 794 nM. Compared with the last molecule, the Ki is about 4-fold higher. On the same count and under the same terms, the same measure for `Cc1ccc2cccc(OCc3c(Cl)ccc(S(=O)(=O)NC(C)(C)C(=O)NCCCNCc4ccccc4)c3Cl)c2n1`: 200 nM. As for `Cc1ccc2cccc(OCc3c(Cl)ccc(S(=O)(=O)NC(C)(C)C(=O)NCCN4CCOCC4)c3Cl)c2n1`, the affinity, expressed as Ki, was 2510 nM.

The molecule `Cc1cc(C)c2cccc(OCc3c(Cl)ccc(S(=O)(=O)NC(C)(C)C(=O)NCCCNc4ccc(C(=N)N)cc4)c3Cl)c2n1` had a Ki of 7.94 nM.

`Cc1ccc2cccc(OCc3c(Cl)ccc(S(=O)(=O)NC(C)(C)C(=O)NCCCNCc4ccc(O)cc4)c3Cl)c2n1` had a Ki of 79.4 nM. `Cc1ccc2cccc(OCc3c(Cl)ccc(S(=O)(=O)NC(C)(C)C(=O)NCC4CCNCC4)c3Cl)c2n1`: the affinity, expressed as Ki, was 158 nM.

As to `Cc1ccc2cccc(OCc3c(Cl)ccc(S(=O)(=O)NC(C)(C)C(=O)NCCCN)c3Cl)c2n1`, the Ki was 158 nM. Still for that read-out and setting: then `Cc1ccc2cccc(OCc3c(Cl)ccc(S(=O)(=O)NC(C)(C)C(=O)N4CCN(C(=O)C[C@@H](N)CCCN(C)C)CC4)c3Cl)c2n1`, with 0.794 nM. The same measure, in the same setting: then `Cc1ccc2cccc(OCc3c(Cl)ccc(S(=O)(=O)NC(C)(C)C(=O)NCCCNCc4c[nH]cn4)c3Cl)c2n1`, with 158 nM.

Molecule `Cc1ccc2cccc(OCc3c(Cl)ccc(S(=O)(=O)NC(C)(C)C(=O)N4CCNCC4)c3Cl)c2n1` had a Ki of 25.1 nM.

The next test deals with T1, B2 bradykinin receptor. Kind of test: Activity at human B2 receptor transfected in CHO cells assessed as ability to antagonize BK-induced inositol-phosphate accumulation. The settings on record: read-out: pA2 (converted). In kind it is functional, cell-based. In short, it runs like this:
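Stably transfected CHO cells (1.8 × 10⁵/well) grown overnight at 37 °C, then labeled 24 h with [³H]myo-inositol (1 µCi/well). Antagonist preincubation 20 min at a nanomolar concentration, then BK 1 × 10^-11 to 1 × 10^-5 M for 40 min at 37 °C in LiCl-containing buffer, pH 7.4. IP1 radioactivity by liquid scintillation; pA₂ from EC50 concentration-ratios of sigmoidal fits.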
On to `Cc1cc(C)c2cccc(OCc3c(Cl)ccc(S(=O)(=O)NC(C)(C)C(=O)N4CCN(C(=O)C[C@@H](N)CCCN(C)C)CC4)c3Cl)c2n1`, for which the Kb was 2.51 nM. On the same count and under the same terms, then `Cc1ccc2cccc(OCc3c(Cl)ccc(S(=O)(=O)NC(C)(C)C(=O)N4CCN(C(=O)C[C@@H](N)CCCCN=C(N)N)CC4)c3Cl)c2n1`, with 7.94 nM; and `Cc1ccc2cccc(OCc3c(Cl)ccc(S(=O)(=O)NC(C)(C)C(=O)N4CCN(C(=O)[C@@H](N)CCCCN(C)C)CC4)c3Cl)c2n1`, with 11.2 nM; and `Cc1cc(C)c2cccc(OCc3c(Cl)ccc(S(=O)(=O)NC(C)(C)C(=O)N4CCN(C(=O)C[C@@H](N)CCCCN(C)C)CC4)c3Cl)c2n1`, with 2.51 nM. On the same count and under the same terms, then `CC(=O)N[C@@H](CCCCN(C)C)C(=O)N1CCN(C(=O)C(C)(C)NS(=O)(=O)c2ccc(Cl)c(COc3cccc4ccc(C)nc34)c2Cl)CC1`, with 20 nM; and `Cc1ccc2cccc(OCc3c(Cl)ccc(S(=O)(=O)NC(C)(C)C(=O)N4CCN(C(=O)[C@@H](N)CCCN(C)C)CC4)c3Cl)c2n1`, with 25.1 nM; and `Cc1ccc2cccc(OCc3c(Cl)ccc(S(=O)(=O)NC(C)(C)C(=O)N4CCN(C(=O)C[C@@H](N)CCCCN(C)C)CC4)c3Cl)c2n1`, with 39.8 nM. The same measure, in the same setting: the same measure for `Cc1cc(C)c2cccc(OCc3c(Cl)ccc(S(=O)(=O)NC(C)(C)C(=O)N4CCN(C(=O)[C@@H](N)CCCCN(C)C)CC4)c3Cl)c2n1`: 3.16 nM. As to `Cc1ccc2cccc(OCc3c(Cl)ccc(S(=O)(=O)NC(C)(C)C(=O)N4CCN(C(=O)C[C@@H](N)CCCN(C)C)CC4)c3Cl)c2n1`, the Kb was 39.8 nM.

The values are drawn from ChEMBL document CHEMBL1148641, “Design and synthesis of novel sulfonamide-containing bradykinin hB2 receptor antagonists. 1. Synthesis and SAR of alpha,alpha-dimethylglycine sulfonamides” (J Med Chem, 2006).
